The source made the active and inactive calls. No cut-off for these calls is given here.
Key:
[1] = target: DNA topoisomerase 2-alpha (Homo sapiens) (UniProt P11388); test: (§1) Poison activity at recombinant human topoisomerase-2alpha expressed in Saccharomyces cerevisiae JEL1 harboring topoisomerase1 deletion mutant assessed as concentration required to triple the level of DNA cleavage complex relative to basal level using supercoiled pBR322 DNA as substrate measured after 6 mins by ethidium bromide staining based agarose gel electrophoresis
Chain of DNA topoisomerase 2-alpha (Homo sapiens) (P11388 whole entry, the tested form may be a part): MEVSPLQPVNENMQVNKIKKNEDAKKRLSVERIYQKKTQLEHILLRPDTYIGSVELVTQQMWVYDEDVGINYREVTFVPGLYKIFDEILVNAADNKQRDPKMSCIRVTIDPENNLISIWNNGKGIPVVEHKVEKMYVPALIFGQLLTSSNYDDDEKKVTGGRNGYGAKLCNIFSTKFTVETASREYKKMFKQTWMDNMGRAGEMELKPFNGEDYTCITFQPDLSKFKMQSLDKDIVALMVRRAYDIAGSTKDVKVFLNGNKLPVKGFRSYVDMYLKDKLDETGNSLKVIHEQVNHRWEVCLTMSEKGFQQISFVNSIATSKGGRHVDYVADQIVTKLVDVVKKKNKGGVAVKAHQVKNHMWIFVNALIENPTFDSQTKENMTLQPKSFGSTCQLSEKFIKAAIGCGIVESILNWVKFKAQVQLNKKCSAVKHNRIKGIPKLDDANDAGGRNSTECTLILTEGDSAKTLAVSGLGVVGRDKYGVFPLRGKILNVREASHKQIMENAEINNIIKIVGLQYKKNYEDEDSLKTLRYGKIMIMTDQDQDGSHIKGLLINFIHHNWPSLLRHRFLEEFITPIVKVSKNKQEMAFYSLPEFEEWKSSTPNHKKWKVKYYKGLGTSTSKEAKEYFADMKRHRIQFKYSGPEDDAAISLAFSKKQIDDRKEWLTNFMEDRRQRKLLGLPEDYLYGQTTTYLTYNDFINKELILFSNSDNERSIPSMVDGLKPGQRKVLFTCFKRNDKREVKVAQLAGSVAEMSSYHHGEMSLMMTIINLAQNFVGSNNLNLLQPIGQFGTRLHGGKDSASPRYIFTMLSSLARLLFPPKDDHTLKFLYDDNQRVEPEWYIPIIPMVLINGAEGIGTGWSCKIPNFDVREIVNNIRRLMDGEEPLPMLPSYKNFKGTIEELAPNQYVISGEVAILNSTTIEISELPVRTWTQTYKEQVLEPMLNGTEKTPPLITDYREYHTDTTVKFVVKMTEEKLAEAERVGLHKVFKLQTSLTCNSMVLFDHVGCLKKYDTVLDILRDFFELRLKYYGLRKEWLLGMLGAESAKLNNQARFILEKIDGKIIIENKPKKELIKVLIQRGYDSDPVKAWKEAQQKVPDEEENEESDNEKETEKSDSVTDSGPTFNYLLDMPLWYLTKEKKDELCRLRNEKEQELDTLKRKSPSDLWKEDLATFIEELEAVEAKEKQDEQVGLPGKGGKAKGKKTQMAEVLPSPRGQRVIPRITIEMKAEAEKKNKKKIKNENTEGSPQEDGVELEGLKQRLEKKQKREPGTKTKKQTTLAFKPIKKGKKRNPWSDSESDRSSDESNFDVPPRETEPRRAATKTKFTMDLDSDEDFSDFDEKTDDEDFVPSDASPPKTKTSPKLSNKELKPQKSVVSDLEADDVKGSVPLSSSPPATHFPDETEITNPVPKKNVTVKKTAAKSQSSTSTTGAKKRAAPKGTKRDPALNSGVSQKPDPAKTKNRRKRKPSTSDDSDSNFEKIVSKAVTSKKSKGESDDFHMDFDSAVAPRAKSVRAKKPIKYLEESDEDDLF
Procedure, shortened: (§2)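 Enhancement of topoisomerase IIα-mediated double-stranded cleavage of negatively supercoiled DNA, measured over a compound concentration range. Cleavage is expressed relative to the baseline of enzyme without compound.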

[2] = target: DNA topoisomerase 2-alpha (Homo sapiens) (UniProt P11388); test: Inhibition of recombinant human topoisomerase-2alpha mediated DNA ligation expressed in Saccharomyces cerevisiae JEL1 harboring topoisomerase1 deletion mutant at 50 uM measured after 6 mins by ethidium bromide staining based agarose gel electrophoresis
Procedure, shortened: (§3)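 Topoisomerase IIα-mediated DNA ligation measured with or without 1 mM compound; controls at 50 µM. Mean ± standard deviation of at least three independent experiments.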

[3] = target: DNA topoisomerase 2-alpha (Homo sapiens) (UniProt P11388); test: as §1, with “increase in double stranded” for “concentration required to triple the level of”, “at 50 uM” for “complex relative to basal level”, “substrate in presence of reducing agent DTT” for “substrate”
Procedure, shortened: (§4)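 Topoisomerase IIα DNA cleavage with 1 mM compound, run without and with 0.5 mM DTT. Controls are no-compound and 50 µM reactions. Mean ± standard deviation of at least three independent experiments.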

[4] = target: DNA topoisomerase 2-alpha (Homo sapiens) (UniProt P11388); test: Poison activity at recombinant human topoisomerase-2alpha catalytic domain (431 to 1193 residues) assessed as increase in double stranded DNA cleavage at 50 uM using supercoiled pBR322 DNA as substrate measured after 6 mins by ethidium bromide staining based agarose gel electrophoresis
Procedure, shortened: (§5)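 Double-stranded DNA cleavage by full-length topoisomerase IIα and by the catalytic core (lacking N- and C-terminal domains), run in parallel. Compounds at 1 mM; controls at 50 µM; a no-compound baseline is included. Mean ± SD of ≥3 independent experiments.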

[5] = target: DNA topoisomerase 2-alpha (Homo sapiens) (UniProt P11388); test: as §1, with “increase in double stranded” for “concentration required to triple the level of”, “at 1 mM” for “complex relative to basal level”, “substrate in presence of reducing agent DTT” for “substrate”; procedure, shortened: as §4
[6] = target: DNA topoisomerase 2-alpha (Homo sapiens) (UniProt P11388); test: Poison activity at recombinant human topoisomerase-2alpha catalytic domain (431 to 1193 residues) assessed as increase in double stranded DNA cleavage at 1 mM using supercoiled pBR322 DNA as substrate measured after 6 mins by ethidium bromide staining based agarose gel electrophoresis; procedure, shortened: as §5
[7] = target: DNA topoisomerase 2-alpha (Homo sapiens) (UniProt P11388); test: Inhibition of recombinant human topoisomerase-2alpha mediated DNA ligation expressed in Saccharomyces cerevisiae JEL1 harboring topoisomerase1 deletion mutant at 1 mM measured after 6 mins by ethidium bromide staining based agarose gel electrophoresis; procedure, shortened: as §3
Bos taurus = organism: Bos taurus; test: Activity at calf thymus DNA topoisomerase-1 assessed as DNA intercalation by measuring band shift at 1 mM using pBR322 DNA as substrate measured after 15 mins by ethidium bromide staining based agarose gel electrophoresis relative to control
Procedure, shortened: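 Topoisomerase I relaxation of negatively supercoiled DNA in the presence of compound. Intercalation is read as a shift of topoisomer bands toward the supercoiled position. Controls are DNA alone and DNA plus topoisomerase I without compound. Gel representative of three independent experiments.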

[8] = target: DNA topoisomerase 2-alpha (Homo sapiens) (UniProt P11388); test: Poison activity at recombinant human topoisomerase-2alpha expressed in Saccharomyces cerevisiae JEL1 harboring topoisomerase1 deletion mutant assessed as increase in double stranded DNA cleavage at 1 mM using supercoiled pBR322 DNA as substrate preincubated for 1 to 5 mins followed by substrate addition measured after 6 mins by ethidium bromide staining based agarose gel electrophoresis
Procedure, shortened: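 Topoisomerase IIα was preincubated with 1 mM compound for 1–5 min, then the cleavage reaction was started by adding DNA. Cleavage was followed against preincubation time.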

[9] = target: DNA topoisomerase 2-alpha (Homo sapiens) (UniProt P11388); test: Poison activity at recombinant human topoisomerase-2alpha expressed in Saccharomyces cerevisiae JEL1 harboring topoisomerase1 deletion mutant assessed as double stranded DNA cleavage using supercoiled pBR322 DNA as substrate at 1000 uM measured after 6 mins by ethidium bromide staining based agarose gel electrophoresis relative to control; procedure, shortened: as §2
[10] = target: DNA topoisomerase 2-alpha (Homo sapiens) (UniProt P11388); test: Poison activity at recombinant human topoisomerase-2alpha expressed in Saccharomyces cerevisiae JEL1 harboring topoisomerase1 deletion mutant assessed as increase in double stranded DNA cleavage up to 1000 uM using supercoiled pBR322 DNA as substrate measured after 6 mins by ethidium bromide staining based agarose gel electrophoresis relative to control; procedure, shortened: as §2

inhibition [2]	inhibition [7]	Activity (Bos taurus)	Compound	Activity [1] [µM]	Activity [3]	Activity [4]	Activity [5]	Activity [6]	Activity [8]	Activity [9] [%]	fold change (FC) [10]
–	–	–	c1ccc2nc3ccccc3cc2c1	> 1000	–	–	–	–	–	–	–
Active	–	–	COc1cc(NS(C)(=O)=O)ccc1Nc1c2ccccc2nc2ccccc12	8.5	Active	Active	–	–	–	–	–
–	inactive	Active	Cc1ccc2c(N)c3c(nc2c1)CC(C(F)(F)F)CC3=O (stereo not given)	800	–	–	inactive	inactive	Active	–	–
–	inactive	Active	Nc1c2c(nc3ccc(Cl)cc13)CC(C(F)(F)F)CC2=O (stereo not given)	85	–	–	inactive	inactive	Active	< 35	5.5 to 8.5
–	inactive	Active	Nc1c2c(nc3ccccc13)CC(C(F)(F)F)CC2=O (stereo not given)	155	–	–	inactive	inactive	Active	–	5.5 to 8.5
–	inactive	Active	O=C1CC(C(F)(F)F)Cc2nc3ccccc3cc21 (stereo not given)	> 1000	–	–	–	–	–	–	5.5 to 8.5
–	inactive	Active	Nc1c2c(nc3ccc([N+](=O)[O-])cc13)CC(C(F)(F)F)CC2=O (stereo not given)	> 1000	–	–	–	–	–	–	–
–	inactive	Active	Nc1c2c(nc3ccc(Br)cc13)CC(C(F)(F)F)CC2=O (stereo not given)	90	–	–	inactive	inactive	Active	< 35	5.5 to 8.5
–	inactive	Active	Nc1c2c(nc3ccc(F)cc13)CC(C(F)(F)F)CC2=O (stereo not given)	520	–	–	inactive	inactive	–	< 35	5.5 to 8.5
Active	–	–	COc1cc([C@@H]2c3cc4c(cc3[C@@H](O[C@@H]3O[C@@H]5CO[C@@H](C)O[C@H]5[C@H](O)[C@H]3O)[C@H]3COC(=O)[C@H]23)OCO4)cc(OC)c1O	32	–	–	–	–	–	–	–

Reference: ChEMBL document CHEMBL4000190, “Novel trifluoromethylated 9-amino-3,4-dihydroacridin-1(2H)-ones act as covalent poisons of human topoisomerase IIα” (Bioorg Med Chem Lett, 2017)
